Data taken from ChEMBL document CHEMBL1145542, “Discovery of a new class of potent, selective, and orally bioavailable CRTH2 (DP2) receptor antagonists for the treatment of allergic inflammatory diseases” (J Med Chem, 2008).
pIC50, pKi: −log10 of the molar value. Values belong to the molecule of their own block, whether it stands above or below them.

What was measured:
[1] = target: T1, Prostaglandin D2 receptor 2 (Homo sapiens, UniProt Q9Y5Y4); test: Displacement of [3H]PGD2 from human CRTH2 receptor expressed in CHO cells; assay type: cell-based
T1 sequence (Q9Y5Y4 whole entry): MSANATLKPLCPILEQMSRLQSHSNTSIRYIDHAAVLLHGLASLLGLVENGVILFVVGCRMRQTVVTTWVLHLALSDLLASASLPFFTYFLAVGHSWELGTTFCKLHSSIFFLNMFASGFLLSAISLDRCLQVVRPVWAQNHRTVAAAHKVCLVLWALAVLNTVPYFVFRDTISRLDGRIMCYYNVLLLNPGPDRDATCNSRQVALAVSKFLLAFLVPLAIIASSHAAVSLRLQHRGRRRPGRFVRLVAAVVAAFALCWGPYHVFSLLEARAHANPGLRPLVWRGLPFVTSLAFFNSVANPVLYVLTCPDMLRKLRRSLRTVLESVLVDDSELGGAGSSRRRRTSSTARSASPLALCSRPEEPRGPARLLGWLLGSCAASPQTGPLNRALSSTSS
How it was run: (§1)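 Scintillation proximity competition assay: 2–5 µg human or mouse CRTH2 membranes (nitrogen-cavitation, differential centrifugation) with WGA-SPA beads and 1.5 nM [3H]PGD2 in 10 mM HEPES/KOH pH 7.4, 10 mM MnCl2, protease inhibitors, 1% Me2SO, 90 min shaking at room temperature. Nonspecific binding with 1 µM PGD2. Ki by Cheng–Prusoff, mean of ≥3 independent experiments.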

[2] = target: T2, Prostaglandin D2 receptor 2 (Mus musculus, UniProt Q9Z2J6); test: Displacement of [3H]PGD2 from mouse CRTH2 receptor expressed in HEK293 cells; assay type: cell-based; how it was run: as §1
T2 sequence (Q9Z2J6 whole entry): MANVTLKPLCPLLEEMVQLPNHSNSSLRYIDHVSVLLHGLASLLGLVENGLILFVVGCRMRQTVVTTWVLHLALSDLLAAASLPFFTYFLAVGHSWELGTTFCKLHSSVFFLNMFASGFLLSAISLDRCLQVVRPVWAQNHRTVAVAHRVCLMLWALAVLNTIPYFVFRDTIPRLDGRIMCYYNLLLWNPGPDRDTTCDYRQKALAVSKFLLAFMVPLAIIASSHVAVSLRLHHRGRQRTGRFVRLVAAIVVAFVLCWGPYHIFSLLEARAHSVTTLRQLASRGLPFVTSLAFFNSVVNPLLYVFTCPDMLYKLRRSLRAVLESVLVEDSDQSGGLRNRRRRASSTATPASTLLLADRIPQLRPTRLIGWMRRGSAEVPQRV

[3] = Intrinsic clearance per mg of protein in human liver microsomes at 3 uM; assay type: ADME, Microsome
How it was run: (§2)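 Rat or human liver microsomes (0.5 mg/mL final) in 0.1 M phosphate pH 7.4 with 3 µM compound (1% DMSO), preincubated at 37 °C, started with 1 mM NADPH. Quenched with cold acetonitrile at 0, 15, 30, 45 min; LC/MS-MS of compound disappearance gives intrinsic clearance.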

[4] = Intrinsic clearance per mg of protein in rat liver microsomes at 3 uM; assay type: ADME, Microsome; how it was run: as §2
[5] = Apparent permeability across human Caco-2 cell membrane at 10 uM; assay type: ADME, cell-based
How it was run: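 Caco-2 monolayers grown 21 days on Transwell filters; TEER above 800 ohm·cm² required. 10 µM test compound in HBSS added apically (A to B) or basolaterally (B to A), 2 h at 37 °C. Both compartments sampled, analysed by LC/MS-MS.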

[6] = Lipophilicity, log D of the compound; assay type: physicochemical; settings: octanol/water
[7] = AUC (0 to last t) in rat at 1 mg/kg, iv; assay type: ADME, organism-based; set-up: time 0 - last, dose 1 mg/kg, route intravenous; settings: plasma
How it was run: (§3)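 Male Sprague–Dawley or Janvier rats, three per route, dosed by oral gavage or iv bolus. Serial blood drawn through an indwelling carotid catheter up to 24 h post dose. Plasma pooled by time point, analysed by LC-MS/MS; non-compartmental analysis.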

[8] = AUC (0 to last t) in rat at 5 mg/kg, po; assay type: ADME, organism-based; set-up: time 0 - last, dose 5 mg/kg, route oral; settings: plasma; how it was run: as §3
[9] = AUC (0 to last t) in Beagle dog at 1 mg/kg, iv; assay type: ADME, organism-based, Canis lupus familiaris; set-up: time 0 - last, dose 1 mg/kg, route intravenous; settings: plasma
How it was run: (§4)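 Three male beagle dogs, crossover design; 1 mg/kg given as a solution, iv bolus and oral gavage. Serial blood sampled up to 48 h post dose. Individual plasma samples analysed by LC-MS/MS; PK parameters derived by non-compartmental analysis.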

[10] = AUC (0 to last t) in Beagle dog at 1 mg/kg, po; assay type: ADME, organism-based, Canis lupus familiaris; set-up: time 0 - last, dose 1 mg/kg, route oral; settings: plasma; how it was run: as §4
[11] = Oral bioavailability in rat at 5 mg/kg; assay type: ADME, organism-based; settings: in vivo; how it was run: as §3
[12] = Oral bioavailability in Beagle dog at 1 mg/kg; assay type: ADME, organism-based, Canis lupus familiaris; settings: in vivo; how it was run: as §4
[13] = Cmax in rat at 1 mg/kg, iv; assay type: ADME, organism-based; set-up: dose 1 mg/kg, route intravenous; settings: in vivo; how it was run: as §3
[14] = Cmax in rat at 5 mg/kg, po; assay type: ADME, organism-based; set-up: dose 5 mg/kg, route oral; settings: in vivo; how it was run: as §3
[15] = Cmax in Beagle dog at 1 mg/kg, iv; assay type: ADME, organism-based, Canis lupus familiaris; set-up: dose 1 mg/kg, route intravenous; settings: in vivo; how it was run: as §4
[16] = Tmax in rat at 1 mg/kg, iv; assay type: ADME, organism-based; set-up: dose 1 mg/kg, route intravenous; settings: in vivo; how it was run: as §3
[17] = Tmax in rat at 5 mg/kg, po; assay type: ADME, organism-based; set-up: dose 5 mg/kg, route oral; settings: in vivo; how it was run: as §3
[18] = Tmax in Beagle dog at 1 mg/kg, iv; assay type: ADME, organism-based, Canis lupus familiaris; set-up: dose 1 mg/kg, route intravenous; settings: in vivo; how it was run: as §4
[19] = Half life in rat at 1 mg/kg, iv; assay type: ADME, organism-based; set-up: dose 1 mg/kg, route intravenous; settings: in vivo; how it was run: as §3
[20] = Half life in rat at 5 mg/kg, po; assay type: ADME, organism-based; set-up: dose 5 mg/kg, route oral; settings: in vivo; how it was run: as §3
[21] = Half life in Beagle dog at 1 mg/kg, iv; assay type: ADME, organism-based, Canis lupus familiaris; set-up: dose 1 mg/kg, route intravenous; settings: in vivo; how it was run: as §4
[22] = Clearance in rat at 1 mg/kg, iv; assay type: ADME, organism-based; set-up: dose 1 mg/kg, route intravenous; settings: in vivo; how it was run: as §3
[23] = Clearance in Beagle dog at 1 mg/kg, iv; assay type: ADME, organism-based, Canis lupus familiaris; set-up: dose 1 mg/kg, route intravenous; settings: in vivo; how it was run: as §4
[24] = Volume of distribution at steady state in rat at 1 mg/kg, iv; assay type: ADME, organism-based; set-up: dose 1 mg/kg, route intravenous; settings: in vivo, read-out: Vdss; how it was run: as §3
[25] = Volume of distribution at steady state in Beagle dog at 1 mg/kg, iv; assay type: ADME, organism-based, Canis lupus familiaris; set-up: dose 1 mg/kg, route intravenous; settings: in vivo, read-out: Vdss; how it was run: as §4
[26] = target: T3, Prostaglandin D2 receptor (Homo sapiens, UniProt Q13258); test: Inhibition of prostaglandin D2 receptor
T3 sequence (Q13258 whole entry): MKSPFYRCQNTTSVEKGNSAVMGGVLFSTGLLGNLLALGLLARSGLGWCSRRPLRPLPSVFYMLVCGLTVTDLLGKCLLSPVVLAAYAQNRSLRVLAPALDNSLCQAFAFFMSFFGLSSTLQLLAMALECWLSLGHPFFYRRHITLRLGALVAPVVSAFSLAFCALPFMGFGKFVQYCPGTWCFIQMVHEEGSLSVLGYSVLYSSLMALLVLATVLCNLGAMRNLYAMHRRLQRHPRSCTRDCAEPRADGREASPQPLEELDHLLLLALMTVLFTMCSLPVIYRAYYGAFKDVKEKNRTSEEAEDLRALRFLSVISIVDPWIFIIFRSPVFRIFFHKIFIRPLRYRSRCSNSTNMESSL

[27] = target: Prostaglandin E2 receptor EP2 subtype (Homo sapiens, UniProt P43116); test: Inhibition of prostanoid EP2 receptor
Chain of Prostaglandin E2 receptor EP2 subtype (P43116 whole entry): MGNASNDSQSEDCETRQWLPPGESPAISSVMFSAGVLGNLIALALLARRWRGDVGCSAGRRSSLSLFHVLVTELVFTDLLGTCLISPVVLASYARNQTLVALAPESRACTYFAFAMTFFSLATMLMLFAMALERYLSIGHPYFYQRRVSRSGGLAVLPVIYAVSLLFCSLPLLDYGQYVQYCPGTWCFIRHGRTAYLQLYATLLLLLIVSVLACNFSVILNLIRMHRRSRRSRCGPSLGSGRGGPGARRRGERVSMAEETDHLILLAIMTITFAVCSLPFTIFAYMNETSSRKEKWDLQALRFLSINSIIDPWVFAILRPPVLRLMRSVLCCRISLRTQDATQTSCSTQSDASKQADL

[28] = Inhibition of prostanoid EP3 receptor
[29] = Inhibition of prostanoid EP4 receptor
[30] = Inhibition of prostanoid FP receptor
[31] = Cmax in Beagle dog at 1 mg/kg, po; settings: in vivo
[32] = Tmax in Beagle dog at 1 mg/kg, po; settings: in vivo
[33] = Half life in Beagle dog at 1 mg/kg, po; settings: in vivo
[34] = target: T1, Prostaglandin D2 receptor 2; test: Antagonist activity at human CRTH2 receptor expressed in CHO cell membrane by [35S]GTP-gamma-S binding assay; assay type: functional, cell membranes
How it was run: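 [35S]GTPγS binding at 30 °C on 10 µg human CRTH2 membranes in 20 mM HEPES/KOH pH 7.4, 10 mM MgCl2, 10 µg/mL saponin, 3 µM GDP, 150 mM NaCl, 2% Me2SO. PGD2 preincubation 10 min (antagonist mode: 80 nM PGD2), then 0.15 nM [35S]GTPγS for 30 min. Nonspecific binding with 10 µM GTPγS; stopped by centrifugation, scintillation counting.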

[35] = target: T4, Cytochrome P450 1A2 (Homo sapiens, UniProt P05177); test: Inhibition of human recombinant CYP1A2; assay type: ADME
T4 sequence (P05177 whole entry): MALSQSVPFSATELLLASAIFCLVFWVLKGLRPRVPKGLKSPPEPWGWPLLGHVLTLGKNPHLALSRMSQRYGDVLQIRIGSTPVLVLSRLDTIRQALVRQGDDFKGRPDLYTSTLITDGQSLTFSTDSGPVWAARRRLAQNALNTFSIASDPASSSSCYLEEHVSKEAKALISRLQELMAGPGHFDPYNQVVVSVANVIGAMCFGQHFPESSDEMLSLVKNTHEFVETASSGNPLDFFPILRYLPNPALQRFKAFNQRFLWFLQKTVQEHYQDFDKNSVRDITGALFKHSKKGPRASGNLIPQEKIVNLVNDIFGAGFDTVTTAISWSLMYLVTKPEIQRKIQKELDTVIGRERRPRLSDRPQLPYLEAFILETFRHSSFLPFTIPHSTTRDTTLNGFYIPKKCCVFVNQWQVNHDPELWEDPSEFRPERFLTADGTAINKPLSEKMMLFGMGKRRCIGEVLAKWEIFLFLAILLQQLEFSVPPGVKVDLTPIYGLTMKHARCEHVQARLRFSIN
How it was run: (§5)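 Human recombinant CYP1A2, 2C9, 2C19, 2D6 and 3A4, each turning an isoform-specific fluorogenic substrate into a fluorescent product; test compound up to 10 µM final in 1% DMSO; fluorescence read-out.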

[36] = target: Cytochrome P450 2C19 (Homo sapiens, UniProt P33261); test: Inhibition of human recombinant CYP2C19; assay type: ADME; how it was run: as §5
Chain of Cytochrome P450 2C19 (P33261 whole entry): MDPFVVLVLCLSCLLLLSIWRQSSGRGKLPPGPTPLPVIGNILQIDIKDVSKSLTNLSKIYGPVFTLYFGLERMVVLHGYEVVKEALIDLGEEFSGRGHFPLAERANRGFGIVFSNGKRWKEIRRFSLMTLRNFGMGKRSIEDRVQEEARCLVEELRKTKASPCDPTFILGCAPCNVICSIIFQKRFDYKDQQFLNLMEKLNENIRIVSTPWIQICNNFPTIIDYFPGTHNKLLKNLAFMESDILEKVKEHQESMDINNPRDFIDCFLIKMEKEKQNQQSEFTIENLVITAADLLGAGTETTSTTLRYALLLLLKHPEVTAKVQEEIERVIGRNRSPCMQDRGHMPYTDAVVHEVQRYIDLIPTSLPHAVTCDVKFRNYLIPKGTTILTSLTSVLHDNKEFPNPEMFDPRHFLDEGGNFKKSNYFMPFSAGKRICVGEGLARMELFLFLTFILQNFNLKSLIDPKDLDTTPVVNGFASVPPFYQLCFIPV

[37] = target: Cytochrome P450 2C9 (Homo sapiens, UniProt P11712); test: Inhibition of human recombinant CYP2C9; assay type: ADME; how it was run: as §5
Chain of Cytochrome P450 2C9 (P11712 whole entry): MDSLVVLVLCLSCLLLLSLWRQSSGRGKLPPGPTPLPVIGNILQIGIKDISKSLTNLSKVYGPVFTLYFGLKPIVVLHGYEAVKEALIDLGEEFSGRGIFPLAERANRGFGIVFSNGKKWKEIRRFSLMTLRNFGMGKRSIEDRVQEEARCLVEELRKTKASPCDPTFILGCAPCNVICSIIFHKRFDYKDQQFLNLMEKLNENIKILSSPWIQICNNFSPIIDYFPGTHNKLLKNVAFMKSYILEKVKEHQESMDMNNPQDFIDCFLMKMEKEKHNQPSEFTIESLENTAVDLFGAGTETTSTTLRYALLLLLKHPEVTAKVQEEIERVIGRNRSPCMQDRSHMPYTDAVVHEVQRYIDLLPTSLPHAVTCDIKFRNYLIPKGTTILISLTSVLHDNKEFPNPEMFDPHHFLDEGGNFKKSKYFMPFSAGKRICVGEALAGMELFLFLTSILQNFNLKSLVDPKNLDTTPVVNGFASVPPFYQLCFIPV

[38] = target: Cytochrome P450 2D6 (Homo sapiens, UniProt P10635); test: Inhibition of human recombinant CYP2D6; assay type: ADME; how it was run: as §5
Chain of Cytochrome P450 2D6 (P10635 whole entry): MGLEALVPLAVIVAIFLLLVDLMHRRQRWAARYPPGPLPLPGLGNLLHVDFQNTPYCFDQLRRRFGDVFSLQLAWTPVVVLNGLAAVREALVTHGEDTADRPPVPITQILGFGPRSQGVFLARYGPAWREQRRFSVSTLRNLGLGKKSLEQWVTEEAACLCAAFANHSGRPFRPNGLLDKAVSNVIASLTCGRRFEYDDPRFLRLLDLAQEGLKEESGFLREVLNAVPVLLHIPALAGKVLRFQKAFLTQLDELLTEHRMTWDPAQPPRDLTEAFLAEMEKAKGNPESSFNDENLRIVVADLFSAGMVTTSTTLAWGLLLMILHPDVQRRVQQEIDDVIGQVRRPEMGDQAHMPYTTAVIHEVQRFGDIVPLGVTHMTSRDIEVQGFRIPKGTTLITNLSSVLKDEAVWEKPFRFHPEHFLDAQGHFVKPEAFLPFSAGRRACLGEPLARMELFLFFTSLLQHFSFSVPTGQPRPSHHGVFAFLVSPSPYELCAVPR

[39] = target: Cytochrome P450 3A4 (Homo sapiens, UniProt P08684); test: Inhibition of human recombinant CYP3A4; assay type: ADME; how it was run: as §5
Chain of Cytochrome P450 3A4 (P08684 whole entry): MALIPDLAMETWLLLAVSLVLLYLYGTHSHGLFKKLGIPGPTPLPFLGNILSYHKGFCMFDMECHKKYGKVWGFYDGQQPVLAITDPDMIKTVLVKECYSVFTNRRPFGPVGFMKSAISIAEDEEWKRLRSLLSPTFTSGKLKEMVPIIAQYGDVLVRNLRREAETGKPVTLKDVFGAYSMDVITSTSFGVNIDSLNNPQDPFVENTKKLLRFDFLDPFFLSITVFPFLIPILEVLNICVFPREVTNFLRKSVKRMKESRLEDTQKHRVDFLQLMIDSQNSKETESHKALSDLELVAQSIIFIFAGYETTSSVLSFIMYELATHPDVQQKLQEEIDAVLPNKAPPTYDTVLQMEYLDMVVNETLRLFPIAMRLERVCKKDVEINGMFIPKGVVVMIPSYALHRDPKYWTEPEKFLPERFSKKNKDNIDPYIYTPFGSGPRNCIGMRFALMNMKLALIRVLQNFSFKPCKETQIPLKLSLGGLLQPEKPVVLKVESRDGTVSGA

pKi [1]: 7.64 | pKi [2]: 7.66 | microsomal CLint at 3 µM [3]: 15 µL/min/mg | microsomal CLint at 3 µM [4]: 23 µL/min/mg | Papp at 10 µM [5]: 2.4 ×10⁻⁶ cm/s | logD [6]: -1 | AUC(0-t) [7]: 1250 ng·h/mL | AUC(0-t) [8]: 2480 ng·h/mL | AUC(0-t) [9]: 2020 ng·h/mL | AUC(0-t) [10]: 2350 ng·h/mL | bioavailability [11]: 40% | bioavailability [12]: 120% | Cmax [13]: 1990 ng/mL | Cmax [14]: 297 ng/mL | Cmax [15]: 2570 ng/mL | Tmax [16]: 0 h | Tmax [17]: 0.5 h | Tmax [18]: 0 h | half-life [19]: 1 h | half-life [20]: 4.2 h | half-life [21]: 7 h | clearance [22]: 13.3 mL/min/kg | clearance [23]: 8.33 mL/min/kg | Vd [24]: 0.9 L/kg | Vd [25]: 2 L/kg | pIC50 [26]: < 4.52 | pIC50 [27]: < 4.52 | pIC50 [28]: < 4.52 | pIC50 [29]: < 4.52 | pIC50 [30]: < 4.52 | Cmax [31]: 503 ng/mL | Tmax [32]: 2 h | half-life [33]: 3 h
Compound: O=C(O)CN1C(=O)[C@@]2(CC(=O)N(Cc3ccccc3F)C2=O)c2cc(Cl)ccc21

pKi [1]: 6.71 | pKi [2]: 6.82 | pIC50 [34]: 6.38 | microsomal CLint at 3 µM [4]: 9 µL/min/mg | pIC50 [35]: < 5.00 | pIC50 [36]: < 5.00 | pIC50 [37]: < 5.00 | pIC50 [38]: < 5.00 | pIC50 [39]: < 5.00 | Papp at 10 µM [5]: 3 ×10⁻⁶ cm/s
Compound: O=C(O)CN1C(=O)C2(CC(=O)N(Cc3ccccc3)C2=O)c2cc(Cl)ccc21 (stereo not drawn)
